Here are results for 27 molecules from ChEMBL document CHEMBL4311937, “Repositioning Salirasib as a new antimalarial agent” (Medchemcomm, 2019).

For series [1], the system named is Plasmodium falciparum. The series can be described thus: Antimalarial activity against synchronized ring stage Plasmodium falciparum 3D7 transfected with nano-luciferase assessed as parasite growth inhibition after 72 hrs by Nano-Glo luciferase assay. It is filed as functional, organism-based. The following applies: 3D7, 72 h. An outline of the steps: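 Assays started at 1% ring stage and 2% hematocrit, with serial RPMI dilutions from 20 mM ethanol stocks. Cultures were lysed with an equal volume of 0.02% saponin buffer containing Nano-Glo substrate, and luminescence was read for 30 s. IC50 was fitted by variable-slope nonlinear regression; 3 experiments ×3 technical replicates.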

Series [2] relates to Plasmodium falciparum. Nature of the series: Antimalarial activity against synchronized ring stage Plasmodium falciparum 3D7 transfected with nano-luciferase assessed as parasite growth inhibition at 200 uM after 72 hrs by Nano-Glo luciferase assay. It is filed as functional, organism-based.
The subject of a further series is Vero. The series can be described thus: Cytotoxicity against African green monkey Vero cells after 72 hrs by MTT assay. The format is cell-based. To be noted: Chlorocebus sabaeus. The method in brief:
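Vero cells in DMEM with 10% FBS and penicillin/streptomycin, 37 °C, 5% CO₂, seeded at 3000 cells/well. Compounds came from 27 or 25 mM DMSO stocks diluted in medium, with matching DMSO controls. After 72 h, cells got 0.5 mg/mL MTT for 4 h at 37 °C; formazan was dissolved in DMSO and absorbance read at 562 nm.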

The nature of series [3]: Selectivity index, ratio of IC50 for African green monkey Vero cells to IC50 for synchronized ring stage Plasmodium falciparum 3D7 transfected with nano-luciferase. The format is toxicity. To be noted: read-out: Ratio IC50.
Series [4] has as its system Plasmodium falciparum. The series can be described thus: Antimalarial activity against synchronized ring stage Plasmodium falciparum 3D7 transfected with nano-luciferase assessed as parasite growth inhibition after 48 hrs by Nano-Glo luciferase assay. It is filed as functional, organism-based. The following applies: 3D7, 48 h. The method in brief: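 nLuc-exporting transfected 3D7 rings were sorbitol-synchronized and cultured in RPMI-1640/0.5% Albumax I under 5% CO₂/5% O₂/90% N₂. Assays started at 1% ring stage and 2% hematocrit, with serial RPMI dilutions from 20 mM ethanol stocks. Cultures were lysed with an equal volume of 0.02% saponin buffer containing Nano-Glo substrate, and luminescence was read for 30 s. IC50 was fitted by variable-slope nonlinear regression; 3 experiments ×3 technical replicates.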

Series [5] concerns Plasmodium falciparum. Nature of the series: Antimalarial activity against synchronized ring stage Plasmodium falciparum 3D7 assessed as parasite growth inhibition measured after 24 to 96 hrs. The following applies: in the assay text read “24 to 72 hrs” for “24 to 96 hrs”. The format is functional, organism-based. An outline of the steps: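 Sorbitol-synchronized 3D7 rings grown in RPMI-1640 with 0.5% Albumax I under 5% CO₂/5% O₂/90% N₂. Started at 1% ring stage, 2% hematocrit, with serial dilutions in RPMI from 20 mM ethanol stocks, plus ethanol solvent controls. Followed up to 72 h. Growth was read by SYBR Green I lysis-buffer staining (485/520 nm) and confirmed by Giemsa smears. IC50 came from variable-slope nonlinear regression; 3 experiments ×3 technical replicates.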

Series [6] deals with Erythrocyte. The series can be described thus: Hemolytic activity in erythrocytes (unknown origin) at 100 uM. It is filed as ADME, cell-based.
The subject of series [7] is Erythrocyte. Nature of the series: Hemolytic activity in erythrocytes (unknown origin) at 200 uM. It is filed as ADME, cell-based.

Molecules are shown by their SMILES. Active and inactive are the calls of the source. No cut-off for these calls is given here. A value given as a limit tells only on which side of the number the result lay.

`C#CCSc1ccccc1C(=O)O`: the IC50 in the series on Plasmodium falciparum [1] is over 200 µM. Moreover, the outcome with Plasmodium falciparum [2] was Active.

For the molecule `O=C(O)c1ccccc1SC/C=C/c1ccccc1`, the IC50 with Plasmodium falciparum [1] was over 200 µM. Also, the outcome in the series with Plasmodium falciparum [2] was Active.

In the case of `O=C(O)c1ccccc1SCc1cn(C/C=C/c2ccccc2)nn1`, the IC50 in the series on Vero was over 200 µM; in the series with Plasmodium falciparum [1], 65.3 µM. For the same molecule, the selectivity ratio in series [3] was over 3.06. For the same molecule, in the series on Plasmodium falciparum [2], the outcome was Active.

`O=C(O)c1ccccc1SC1CCCCC1`: the IC50 with Plasmodium falciparum [1] is over 200 µM. Moreover, the outcome in the series on Plasmodium falciparum [2] was Active.

Turning to `O=C(O)c1ccccc1SCc1cn(CCc2ccccc2)nn1`, the IC50 with Plasmodium falciparum [1] is over 200 µM. Besides, the result with Plasmodium falciparum [2] was Active.

With `CCCCCCCCCCSc1ccccc1C(=O)O`, the IC50 in the series on Plasmodium falciparum [1] is over 200 µM. The result with Plasmodium falciparum [2] was Active.

For the molecule `CCCCCCCCCCCCCn1cc(CSc2ccccc2C(=O)O)nn1`, the IC50 with Vero is 59 µM; with Plasmodium falciparum [1] it was 19.8 µM. Besides, in series [3], the selectivity ratio is 2.99. Also, the result in the series with Plasmodium falciparum [2] was Active.

With `C[C@H]1[C@H](OC(=O)CCC(=O)O)O[C@@H]2O[C@@]3(C)CC[C@H]4[C@H](C)CC[C@@H]1[C@@]24OO3` [ARTESUNATE], the IC50 in the series with Plasmodium falciparum [4] fell in the range of 0.00164 to 0.00174 µM.

Take `O=C(O)c1ccccc1SCc1cn(Cc2ccc3ccccc3c2)nn1`: the IC50 in the series with Vero was 143 µM; with Plasmodium falciparum [1] it was 20.5 µM. Moreover, the selectivity ratio in series [3] amounted to 6.95. Also, the outcome with Plasmodium falciparum [2] was Active.

`CCCCCCCCCCn1cc(CSc2ccccc2C(=O)O)nn1`: the IC50 with Plasmodium falciparum [1] was over 200 µM. For the same molecule, in the series with Plasmodium falciparum [2], the outcome was Active.

Turning to `CC(C)=CCC/C(C)=C/CC/C(C)=C/CSc1ccccc1C(=O)O` [SALIRASIB], the IC50 with Vero worked out at 210 µM; in the series on Plasmodium falciparum [5], 14 µM; in the series with Plasmodium falciparum [1], 20.3 µM. Also, the selectivity ratio in series [3] was 10.3. Also, in the series on Plasmodium falciparum [2], the outcome was Active.

For the molecule `O=C(O)c1ccccc1SCc1cn(C2CCCCC2)nn1`, the concentration for half-maximal inhibition (IC50) in the series on Plasmodium falciparum [1] is over 200 µM. In addition, the result with Plasmodium falciparum [2] was Active.

On to `CCOC(=O)CCSc1ccccc1C(=O)O`, for which the IC50 in the series on Plasmodium falciparum [1] was over 200 µM. In the series with Plasmodium falciparum [2], the outcome was Active.

`CCOC(=O)CCn1cc(CSc2ccccc2C(=O)O)nn1`: the IC50 in the series with Plasmodium falciparum [1] was over 200 µM. The result with Plasmodium falciparum [2] was Active.

As to `CCCCCCCCCCCCCCCCn1cc(CSc2ccccc2C(=O)O)nn1`, the IC50 in the series with Vero is 27 µM; in the series with Plasmodium falciparum [1], 14.4 µM. The selectivity ratio in series [3] stood at 1.86. The result in the series on Plasmodium falciparum [2] was Active. In addition, the results for the Activity result in the series with Erythrocyte [6] and in the series with Erythrocyte [7] were “Non-Toxic” and “Toxic”, respectively.

Turning to `O=C(O)c1ccccc1SCc1cn(Cc2ccccc2)nn1`, the IC50 in the series with Plasmodium falciparum [1] was over 200 µM. Besides, the result in the series with Plasmodium falciparum [2] was Active.

Turning to `CC(C)=CCC/C(C)=C/Cn1cc(CSc2ccccc2C(=O)O)nn1`, in the series with Plasmodium falciparum [1], the IC50 is over 200 µM. Also, the result with Plasmodium falciparum [2] was Active.

With `CCOC(=O)Cn1cc(CSc2ccccc2C(=O)O)nn1`, the IC50 in the series on Plasmodium falciparum [1] is over 200 µM. In addition, the outcome in the series with Plasmodium falciparum [2] was Active.

In the case of `CC(C)=CCC/C(C)=C/CC/C(C)=C/Cn1cc(CSc2ccccc2C(=O)O)nn1`, the values for the IC50 in the series with Vero and in the series on Plasmodium falciparum [1] were over 200 µM and 26 µM, respectively. The selectivity ratio in series [3] is over 7.7. Also, the result with Plasmodium falciparum [2] was Active.

As to `C/C(=C\Cn1cc(CSc2ccccc2C(=O)O)nn1)CCCC(C)CCCC(C)CCCC(C)C` (centres undefined), the IC50 in the series on Vero came out at 34 µM; with Plasmodium falciparum [1] it was 9.75 µM. Also, the selectivity ratio in series [3] amounted to 3.67. The outcome with Plasmodium falciparum [2] was Active. Moreover, the results for the Activity result in the series on Erythrocyte [6] and in the series with Erythrocyte [7] were “Non-Toxic” and “Toxic”, respectively.

`CC(C)=CCn1cc(CSc2ccccc2C(=O)O)nn1`: the IC50 in the series with Plasmodium falciparum [1] is over 200 µM. Further, the result with Plasmodium falciparum [2] was Active.

For `CCCCCCCCSc1ccccc1C(=O)O`, the IC50 in the series on Plasmodium falciparum [1] was over 200 µM. For the same molecule, in the series on Plasmodium falciparum [2], the outcome was Active.

Turning to `O=C(O)c1ccccc1SCc1cn(CCCc2ccccc2)nn1`, in the series on Plasmodium falciparum [1], the IC50 was over 200 µM. Besides, the outcome in the series with Plasmodium falciparum [2] was Active.

In the case of `CCCCCCCCn1cc(CSc2ccccc2C(=O)O)nn1`, the IC50 in the series on Plasmodium falciparum [1] is over 200 µM. In the series with Plasmodium falciparum [2], the result was Active.

In the case of `CC(C)=CCC/C(C)=C/CSc1ccccc1C(=O)O`, the IC50 in the series on Plasmodium falciparum [1] is over 200 µM. Besides, the result in the series with Plasmodium falciparum [2] was Active.

Turning to `CC(C)=CCSc1ccccc1C(=O)O`, in the series with Plasmodium falciparum [1], the IC50 was over 200 µM. Besides, the result with Plasmodium falciparum [2] was Active.

For `C/C(=C\CSc1ccccc1C(=O)O)CCCC(C)CCCC(C)CCCC(C)C` (centres undefined), the concentration for half-maximal inhibition (IC50) turned out to be 52 µM in the series on Vero and 13.4 µM in the series on Plasmodium falciparum [1]. Further, the selectivity ratio in series [3] turned out to be 3.87. The result in the series on Plasmodium falciparum [2] was Active.

The IC50 is the concentration at which inhibition is half-maximal.
